# Test results reported in ChEMBL document CHEMBL1122757, “Angiotensin II: dependence of hormone affinity on the electronegativity of a single side chain” (1984).
# Square brackets hold non-standard residues; d marks the D form. Peptide text beside a SMILES is read from it. Sar = CNCC(=O)O
# Assays:
# [1] = species on record: Oryctolagus cuniculus; test: In vitro biological activity on rabbit aorta strip.; type: functional
# Outline: (§1)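 Isolated rabbit aorta strips under 2 g tension, adjusted during a 60–90-min equilibration, with bath fluid changed every 10–15 min. Peptides added to the tissue bath, concentrations stated as final bath concentrations. Contractile responses recorded with force-displacement transducers.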
# [2] = test system: Rattus norvegicus; test: In vivo biological activity on the blood pressure of the anesthetized rat.; type: functional
# [3] = biological target: T1, Type-1 angiotensin II receptor (Bos taurus) (UniProt P25104); test: Displacement of [3H]AT from angiotensin II receptor in bovine adrenocortical membranes; type: cell membranes
# T1 sequence (whole entry): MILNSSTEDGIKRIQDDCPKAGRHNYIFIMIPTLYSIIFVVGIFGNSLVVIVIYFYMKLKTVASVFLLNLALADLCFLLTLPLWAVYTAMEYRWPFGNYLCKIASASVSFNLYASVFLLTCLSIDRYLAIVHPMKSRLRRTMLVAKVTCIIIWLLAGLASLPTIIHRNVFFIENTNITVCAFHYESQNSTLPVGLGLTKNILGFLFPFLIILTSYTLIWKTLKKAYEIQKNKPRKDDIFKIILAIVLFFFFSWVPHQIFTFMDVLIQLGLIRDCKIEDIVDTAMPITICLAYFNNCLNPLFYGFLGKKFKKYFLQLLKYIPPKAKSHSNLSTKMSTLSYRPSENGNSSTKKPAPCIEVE
# Outline: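 Bovine adrenal glands taken fresh at slaughter, kept in ice-cold saline and dissected; purified adrenal microsomal membranes (~50-100 μg protein) in 100 μL assay buffer with [Sar1,(3',5'-3H2-4'-NH2)Phe4]AT at 5 × 10^-9 M. Competitor 10^-9 to 10^-4 M. Triplicate, 20 °C, 15 min. Filtration on nitrocellulose, scintillation counting. Nonspecific binding with 10^-4 M unlabeled AT. Specific binding as B/BO. At least nine independent experiments; RA given relative to standard.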
# [4] = species on record: Oryctolagus cuniculus; test: In vitro biological activity on rabbit aorta strip; type: functional; outline: as §1
# [5] = test system: Rattus norvegicus; test: In vivo biological activity on the blood pressure of the anesthetized rat; type: functional
SMILES,Activity [1] [%],Activity [2] [%],Activity [3] [%],other results
CNCC(=O)N[C@@H](CCCN=C(N)N)C(=O)N[C@H](C(=O)N[C@@H](Cc1ccc(O)c(Cl)c1)C(=O)N[C@H](C(=O)N[C@@H](Cc1c[nH]cn1)C(=O)N1CCC[C@H]1C(=O)N[C@@H](Cc1ccccc1)C(=O)O)C(C)C)C(C)C,103,82,–,–
CNCC(=O)N[C@@H](CCCN=C(N)N)C(=O)N[C@H](C(=O)N[C@@H](Cc1ccc(O)c(N)c1)C(=O)N[C@H](C(=O)N[C@@H](Cc1c[nH]cn1)C(=O)N1CCC[C@@H]1C(=O)N[C@@H](Cc1ccccc1)C(=O)O)C(C)C)C(C)C,–,–,132,–
CNCC(=O)N[C@@H](CCCN=C(N)N)C(=O)N[C@H](C(=O)N[C@@H](Cc1ccc(O)c([N+](=O)[O-])c1)C(=O)N[C@H](C(=O)N[C@@H](Cc1c[nH]cn1)C(=O)N1CCC[C@@H]1C(=O)N[C@@H](Cc1ccccc1)C(=O)O)C(C)C)C(C)C,–,–,75,–
CNCC(=O)N[C@@H](CCCN=C(N)N)C(=O)N[C@H](C(=O)N[C@@H](Cc1ccc(O)c(N=[N+]=[N-])c1)C(=O)N[C@H](C(=O)N[C@@H](Cc1c[nH]cn1)C(=O)N1CCC[C@H]1C(=O)N[C@@H](Cc1ccccc1)C(=O)O)C(C)C)C(C)C,63,63,–,–
CNCC(=O)N[C@@H](CCCN=C(N)N)C(=O)N[C@H](C(=O)N[C@@H](Cc1ccc(N=[N+]=[N-])cc1)C(=O)N[C@H](C(=O)N[C@@H](Cc1c[nH]cn1)C(=O)N1CCC[C@H]1C(=O)N[C@@H](Cc1ccccc1)C(=O)O)C(C)C)C(C)C,0.3,–,–,–
CNCC(=O)N[C@@H](CCCN=C(N)N)C(=O)N[C@H](C(=O)N[C@@H](Cc1ccc(S(N)(=O)=O)cc1)C(=O)N[C@H](C(=O)N[C@@H](Cc1c[nH]cn1)C(=O)N1CCC[C@@H]1C(=O)N[C@@H](Cc1ccccc1)C(=O)O)C(C)C)C(C)C,–,–,3.8,–
CNCC(=O)N[C@@H](CCCN=C(N)N)C(=O)N[C@H](C(=O)N[C@@H](Cc1ccc(N)cc1)C(=O)N[C@H](C(=O)N[C@@H](Cc1c[nH]cn1)C(=O)N1CCC[C@H]1C(=O)N[C@@H](Cc1ccccc1)C(=O)O)C(C)C)C(C)C,15,14,–,–
CNCC(=O)N[C@@H](CCCN=C(N)N)C(=O)N[C@H](C(=O)N[C@@H](Cc1cc(Cl)c(O)c(Cl)c1)C(=O)N[C@H](C(=O)N[C@@H](Cc1c[nH]cn1)C(=O)N1CCC[C@@H]1C(=O)N[C@@H](Cc1ccccc1)C(=O)O)C(C)C)C(C)C,–,–,28,–
CNCC(=O)N[C@@H](CCCN=C(N)N)C(=O)N[C@H](C(=O)N[C@@H](Cc1cc(Cl)c(O)c(Cl)c1)C(=O)N[C@H](C(=O)N[C@@H](Cc1c[nH]cn1)C(=O)N1CCC[C@H]1C(=O)N[C@@H](Cc1ccccc1)C(=O)O)C(C)C)C(C)C,22,19,–,–
CNCC(=O)N[C@@H](CCCN=C(N)N)C(=O)N[C@H](C(=O)N[C@@H](Cc1cc([N+](=O)[O-])c(O)c([N+](=O)[O-])c1)C(=O)N[C@H](C(=O)N[C@@H](Cc1c[nH]cn1)C(=O)N1CCC[C@H]1C(=O)N[C@@H](Cc1ccccc1)C(=O)O)C(C)C)C(C)C,7.8,0.5,–,–
CNCC(=O)N[C@@H](CCCN=C(N)N)C(=O)N[C@H](C(=O)N[C@@H](Cc1ccc(N=[N+]=[N-])cc1)C(=O)N[C@H](C(=O)N[C@@H](Cc1c[nH]cn1)C(=O)N1CCC[C@@H]1C(=O)N[C@@H](Cc1ccccc1)C(=O)O)C(C)C)C(C)C,–,–,2.6,–
CNCC(=O)N[C@@H](CCCN=C(N)N)C(=O)N[C@H](C(=O)N[C@@H](Cc1ccc(O)cc1)C(=O)N[C@H](C(=O)N[C@@H](Cc1c[nH]cn1)C(=O)N1CCC[C@H]1C(=O)N[C@@H](Cc1ccccc1)C(=O)O)C(C)C)C(C)C (H-[Sar]RVYVHPF-OH),100,100,–,–
CNCC(=O)N[C@@H](CCCN=C(N)N)C(=O)N[C@H](C(=O)N[C@@H](Cc1ccc([N+](=O)[O-])cc1)C(=O)N[C@H](C(=O)N[C@@H](Cc1c[nH]cn1)C(=O)N1CCC[C@H]1C(=O)N[C@@H](Cc1ccccc1)C(=O)O)C(C)C)C(C)C,0,0.2,–,–
CNCC(=O)N[C@@H](CCCN=C(N)N)C(=O)N[C@H](C(=O)N[C@@H](Cc1ccc(N)cc1)C(=O)N[C@H](C(=O)N[C@@H](Cc1c[nH]cn1)C(=O)N1CCC[C@@H]1C(=O)N[C@@H](Cc1ccccc1)C(=O)O)C(C)C)C(C)C,–,–,28,–
CNCC(=O)N[C@@H](CCCN=C(N)N)C(=O)N[C@H](C(=O)N[C@@H](Cc1ccccc1)C(=O)N[C@H](C(=O)N[C@@H](Cc1c[nH]cn1)C(=O)N1CCC[C@@H]1C(=O)N[C@@H](Cc1ccccc1)C(=O)O)C(C)C)C(C)C,–,–,18,–
CNCC(=O)N[C@@H](CCCN=C(N)N)C(=O)N[C@H](C(=O)N[C@@H](Cc1ccc(O)c([N+](=O)[O-])c1)C(=O)N[C@H](C(=O)N[C@@H](Cc1c[nH]cn1)C(=O)N1CCC[C@H]1C(=O)N[C@@H](Cc1ccccc1)C(=O)O)C(C)C)C(C)C,38,16,–,–
CNCC(=O)N[C@@H](CCCN=C(N)N)C(=O)N[C@H](C(=O)N[C@@H](Cc1ccc(S(N)(=O)=O)cc1)C(=O)N[C@H](C(=O)N[C@@H](Cc1c[nH]cn1)C(=O)N1CCC[C@H]1C(=O)N[C@@H](Cc1ccccc1)C(=O)O)C(C)C)C(C)C,3.2,0.9,–,–
CNCC(=O)N[C@@H](CCCN=C(N)N)C(=O)N[C@H](C(=O)N[C@@H](Cc1ccc(S)cc1)C(=O)N[C@H](C(=O)N[C@@H](Cc1c[nH]cn1)C(=O)N1CCC[C@H]1C(=O)N[C@@H](Cc1ccccc1)C(=O)O)C(C)C)C(C)C,0.9,–,–,–
CNCC(=O)N[C@@H](CCCN=C(N)N)C(=O)N[C@H](C(=O)N[C@@H](Cc1ccc(S)cc1)C(=O)N[C@H](C(=O)N[C@@H](Cc1c[nH]cn1)C(=O)N1CCC[C@@H]1C(=O)N[C@@H](Cc1ccccc1)C(=O)O)C(C)C)C(C)C,–,–,0.5,–
CNCC(=O)N[C@@H](CCCN=C(N)N)C(=O)N[C@H](C(=O)N[C@@H](Cc1ccc(O)cc1)C(=O)N[C@H](C(=O)N[C@@H](Cc1c[nH]cn1)C(=O)N1CCC[C@@H]1C(=O)N[C@@H](Cc1ccccc1)C(=O)O)C(C)C)C(C)C (H-[Sar]RVYVH[dP]F-OH),–,–,100,–
CNCC(=O)N[C@@H](CCCN=C(N)N)C(=O)N[C@H](C(=O)N[C@@H](Cc1cc(I)c(N)c(I)c1)C(=O)N[C@H](C(=O)N[C@@H](Cc1c[nH]cn1)C(=O)N1CCC[C@H]1C(=O)N[C@@H](Cc1ccccc1)C(=O)O)C(C)C)C(C)C,2.7,5.3,–,–
CNCC(=O)N[C@@H](CCCN=C(N)N)C(=O)N[C@H](C(=O)N[C@@H](Cc1cc([N+](=O)[O-])c(O)c([N+](=O)[O-])c1)C(=O)N[C@H](C(=O)N[C@@H](Cc1c[nH]cn1)C(=O)N1CCC[C@@H]1C(=O)N[C@@H](Cc1ccccc1)C(=O)O)C(C)C)C(C)C,–,–,1.5,–
CNCC(=O)N[C@@H](CCCN=C(N)N)C(=O)N[C@H](C(=O)N[C@@H](Cc1cc(I)c(N)c(I)c1)C(=O)N[C@H](C(=O)N[C@@H](Cc1c[nH]cn1)C(=O)N1CCC[C@@H]1C(=O)N[C@@H](Cc1ccccc1)C(=O)O)C(C)C)C(C)C,–,–,16,–
CNCC(=O)N[C@@H](CCCN=C(N)N)C(=O)N[C@H](C(=O)N[C@@H](Cc1ccc(S(=O)(=O)O)cc1)C(=O)N[C@H](C(=O)N[C@@H](Cc1c[nH]cn1)C(=O)N1CCC[C@@H]1C(=O)N[C@@H](Cc1ccccc1)C(=O)O)C(C)C)C(C)C,–,–,0,–
CNCC(=O)N[C@@H](CCCN=C(N)N)C(=O)N[C@H](C(=O)N[C@@H](Cc1ccc(O)c(N)c1)C(=O)N[C@H](C(=O)N[C@@H](Cc1c[nH]cn1)C(=O)N1CCC[C@H]1C(=O)N[C@@H](Cc1ccccc1)C(=O)O)C(C)C)C(C)C,120,184,–,–
CNCC(=O)N[C@@H](CCCN=C(N)N)C(=O)N[C@H](C(=O)N[C@@H](Cc1ccccc1)C(=O)N[C@H](C(=O)N[C@@H](Cc1c[nH]cn1)C(=O)N1CCC[C@H]1C(=O)N[C@@H](Cc1ccccc1)C(=O)O)C(C)C)C(C)C,–,–,–,Activity [4]: 9.8%; Activity [5]: 8.1%
CNCC(=O)N[C@@H](CCCN=C(N)N)C(=O)N[C@H](C(=O)N[C@@H](Cc1ccc(S(=O)(=O)O)cc1)C(=O)N[C@H](C(=O)N[C@@H](Cc1c[nH]cn1)C(=O)N1CCC[C@H]1C(=O)N[C@@H](Cc1ccccc1)C(=O)O)C(C)C)C(C)C,0,0,–,–
CNCC(=O)N[C@@H](CCCN=C(N)N)C(=O)N[C@H](C(=O)N[C@@H](Cc1ccc([N+](=O)[O-])cc1)C(=O)N[C@H](C(=O)N[C@@H](Cc1c[nH]cn1)C(=O)N1CCC[C@@H]1C(=O)N[C@@H](Cc1ccccc1)C(=O)O)C(C)C)C(C)C,–,–,1.5,–
CNCC(=O)N[C@@H](CCCN=C(N)N)C(=O)N[C@H](C(=O)N[C@@H](Cc1ccc(O)c(Cl)c1)C(=O)N[C@H](C(=O)N[C@@H](Cc1c[nH]cn1)C(=O)N1CCC[C@@H]1C(=O)N[C@@H](Cc1ccccc1)C(=O)O)C(C)C)C(C)C,–,–,87,–
CNCC(=O)N[C@@H](CCCN=C(N)N)C(=O)N[C@H](C(=O)N[C@@H](Cc1ccc(O)c(N=[N+]=[N-])c1)C(=O)N[C@H](C(=O)N[C@@H](Cc1c[nH]cn1)C(=O)N1CCC[C@@H]1C(=O)N[C@@H](Cc1ccccc1)C(=O)O)C(C)C)C(C)C,–,–,61,–
